High-throughput results as filed in PubChem BioAssay.
Rows were chosen to be rich in hits. Some 2.9% of all compounds tested hit in one or more screens of this group.
ATG4B inhibitor – ATG4B protease inhibitors, primary screen, biochemical, fluorescence, uHTS. inhibition, % at 8.33 µM. AID 504462, 2011. 340,000 compounds, 0.51% hits. ATG4B cleavage of LC3-PLA2, NBD-HPC fluorescence, 1 h. Cysteine protease ATG4B (Homo sapiens), Q9Y4P1; in the data active = inhibition above about 40%
SIAE primary – human SIAE inhibitors, primary screen, biochemical, fluorescence polarization, FP-Rh probe, 1536-well HTS; Sialate O-acetylesterase (Homo sapiens), Q9HAT2; SIAE FP-Rh probe binding; inhibition, % at 9.66 µM; 370,000 compounds, 0.69% hits;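 active = inhibition above a cutoff: mean of compounds within the control limits plus 3 SD of those, cut at about 17% in these data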;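 also: 0% = plate median of compound wells and 100% = probe without SIAE protein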
HTRA1 inh – HTRA1 serine protease inhibitors, primary screen, biochemical, fluorescence polarization, HTS. Q92743. recombinant HTRA1, FP-rhodamine activity-based probe. inhibition, % at 5.96 µM. 340,000 compounds, 0.5% hits. AID 504803, 2011; in the data active = inhibition above about 36%;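 also: 0% = enzyme with DMSO and 100% = wells lacking enzyme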
TCR-CD3 inh – inhibitors of human TCR-CD3 interaction, primary screen, biochemical, fluorescence, TAMRA-labeled TCR probe. T-cell receptor (TCR). inhibition, % at 9.4 µM. 360,000 compounds, 0.37% hits; in the data active = inhibition above about 19%;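 also: recombinant mutant TCR 2C K166C tagged with TAMRA read by polarization; 0% = receptor in buffer alone and 100% = receptor with positive control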
ABHD4 inh – ABHD4 inhibitors, primary screen, biochemical, fluorescence polarization, mouse; (Lyso)-N-acylphosphatidylethanolamine lipase (Mus musculus), Q8VD66; purified mABHD4, FP-Rh probe fluorescence polarization; inhibition, % at 8.92 µM; 370,000 compounds, 0.54% hits;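 active = inhibition exceeding the mean over every tested compound plus 3 SD, cut at about 30% in these data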;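 also: 0% = plate median of compound wells and 100% = S159A mutant with DMSO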
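Material: mouse ABHD4 enzyme, wild type; Benchmarks: S159A mutant high control, sample median low control; Buffer or medium: HEPES pH 7.0, NaCl, Pluronic buffer; Signal: fluorescence polarization; Read-out: percent inhibition of probe binding, normalized to plate controls; Timing: pre-incubation 45 min, probe exposure 60 min, at 25 °C; Dosing: 8.92 µM, single dose.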
PRMT1 FP inh – PRMT1 methyltransferase inhibitors, primary screen, biochemical, fluorescence polarization; recombinant PRMT1, activity-based probe fluorescence polarization; inhibition, % at 2.79 µM; 370,000 compounds, 1.3% hits; AID 652257, 2013;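 active = inhibition above about 21% made by adding two undisclosed values, limit read from the data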
Target sequence (Q99873 whole entry, looked up): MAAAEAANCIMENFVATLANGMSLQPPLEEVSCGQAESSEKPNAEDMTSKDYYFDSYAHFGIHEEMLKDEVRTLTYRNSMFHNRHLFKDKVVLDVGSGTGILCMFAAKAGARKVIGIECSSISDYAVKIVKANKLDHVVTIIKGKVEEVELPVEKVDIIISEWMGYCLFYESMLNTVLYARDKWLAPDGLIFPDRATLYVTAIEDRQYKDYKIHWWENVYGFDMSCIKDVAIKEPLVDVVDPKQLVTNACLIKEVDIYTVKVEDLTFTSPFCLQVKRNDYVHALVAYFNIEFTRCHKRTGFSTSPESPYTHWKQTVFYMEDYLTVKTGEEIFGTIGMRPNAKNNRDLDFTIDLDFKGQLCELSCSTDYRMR
SIAE confirm – human SIAE inhibitors, retest, confirmation, biochemical, fluorescence polarization, FP-Rh probe, triplicate. 2,300 compounds, 13% hits. AID 1117263, 2014. inhibition, % at 9.66 µM. shares compounds with SIAE primary. SIAE FP-Rh activity-based probe;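 active = mean inhibition of the replicates above the hit cutoff set in the primary screen, cut at about 17% in these data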;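 also: 0% = SIAE with DMSO and probe and 100% = probe without SIAE; inhibitors lower polarization as more probe stays unbound to SIAE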
The depositor's hits bear a star; . = not tested or not shown.

SMILES | ATG4B inhibitor | SIAE primary | HTRA1 inh | TCR-CD3 inh | ABHD4 inh | PRMT1 FP inh | SIAE confirm
COC(=O)C1CN(C2CCCC2)CCS(=O)(=O)N1Cc1ccccc1 (configuration not stated) | . | -3 | . | . | 2 | 1 | .
O=C(COC(=O)C1CCN(S(=O)(=O)c2ccc3c(c2)OCCO3)CC1)Nc1cccc2ccccc12 | 3 | 18* | 2 | -2 | 0 | -4 | -1
C[C@H]1COc2cc(N3CCSCC3)ccc2S(=O)(=O)N1C | . | 1 | . | . | -4 | 7 | .
O=C(N/N=C/c1cn(Cc2ccccc2)c2ccccc12)c1cc(O)cc(O)c1 | 26 | 20* | 7 | 12 | 7 | 5 | -7
CN(Cc1ccccc1)C(=O)CN1C(=O)NC2(CCCC2)C1=O | -6 | 1 | -3 | -6 | 6 | 2 | .
C=CCn1c(CNC(=O)c2cccs2)nnc1SCC(=O)c1ccc(Br)cc1 | -17 | 28* | -12 | 2 | -5 | -1 | 2
O=C(CN1CCN(S(=O)(=O)c2ccc3c(c2)OCCO3)CC1)Nc1cccc(F)c1 | -2 | 19* | -2 | 4 | 2 | 2 | 0
Nc1ncnc2c1ncn2[C@@H]1O[C@H](C(=O)NCc2ccc3c(c2)OCO3)[C@@H](O)[C@H]1O | . | 71* | . | 4 | 9 | 1 | 76*
Cc1[nH]c2ccccc2c1/C=N/Nc1nc(N2CCCCC2)nc(N2CCCCC2)n1 | 0 | 18* | 3 | 1 | 21 | -1 | 6
CC(C)=NNc1cc([N+](=O)[O-])cc2c1C(=O)N(C)S2=O (configuration not stated) | -1 | 17* | 4 | -2 | 5 | 13 | 1
COC(=O)CC1C(=O)NCCN1C(=O)c1ccccc1 (configuration not stated) | -5 | 2 | -3 | 3 | 0 | -4 | .
Cc1ccc(CN2CCCCC(NC(=O)c3ccc(N(C)C)cc3)C2=O)cc1 (configuration not stated) | . | 0 | . | . | 5 | 5 | .
COc1cccc(/C=C/C(=O)c2ccc(NC3=NCCCS3)cc2)c1 | 0 | 5 | -30 | 10 | 14 | 1 | .
O=C(NNC(=O)c1ccc2c(=O)n3c(nc2c1)CCC3)c1ccc(F)cc1 | -3 | 23* | 2 | -1 | 2 | -3 | 3
O=C(COC(=O)C1CCCN1C(=O)c1cccs1)c1ccccc1 (configuration not stated) | 6 | 17* | 0 | -3 | 0 | 2 | -6
O=C(NC(=S)Nc1cccc(NC(=O)c2ccccc2)c1)c1cccc([N+](=O)[O-])c1 | 14 | 63* | -62 | -5 | -7 | 0 | -16
O=C(O)C1(c2ccccc2)CCN(S(=O)(=O)c2ccc(F)c(F)c2)CC1 | -12 | 20* | -1 | -5 | 6 | -1 | 4
Nc1[nH]c(C(=O)c2ccccc2)c(-c2ccccc2Br)c1C(=O)NCCc1c[nH]c2ccccc12 | . | 19* | . | 0 | 18 | 2 | 7
CCCCCCCCN1CCS(=O)(=O)N(Cc2ccc(C)cc2)C(C(=O)OC)C1 (configuration not stated) | . | 5 | . | . | -3 | -3 | .
O=C(C1CCCN1S(=O)(=O)c1ccccc1[N+](=O)[O-])N1CCN(c2ccccc2)CC1 (configuration not stated) | . | 0 | . | . | -14 | 6 | .
COC(=O)C1=C(C)N(Cc2ccc(F)cc2)C(=S)NC1c1cccc(Br)c1 (configuration not stated) | . | -7 | . | 6 | -13 | 0 | .
CCOC(=O)Cn1cc(CN2CCS(=O)(=O)N(Cc3ccc(F)cc3)C(C(=O)OC)C2)nn1 (configuration not stated) | . | 1 | . | . | 3 | -2 | .
COc1ccc(CCNC(=O)C/C(C)=N/NC(=O)c2ccc([N+](=O)[O-])cc2Cl)cc1OC | -1 | 17* | -1 | -8 | -4 | -1 | 6
CCC(C)[C@H](NC(=O)Nc1ccccc1F)C(=O)OC (some centres not stated) | -5 | 22* | -2 | 6 | 3 | -2 | 0
NC(=O)NC(=O)CSc1ccccc1 | 3 | -6 | -3 | 4 | 1 | -1 | .
SMILES | ATG4B inhibitor | SIAE primary | HTRA1 inh | TCR-CD3 inh | ABHD4 inh | PRMT1 FP inh | SIAE confirm
Cc1[nH]n(-c2ccccc2)c(=O)c1/C=N/NC(=O)c1cccc([N+](=O)[O-])c1 | -9 | 20* | 5 | -5 | 10 | -1 | -1
CC(=O)Nc1ccc(S(=O)(=O)NC(C)c2ccncc2)cc1 (configuration not stated) | -3 | 3 | -1 | -6 | -1 | 1 | .
O=C(CN1C(=O)NC2(CCCC2)C1=O)N1CCCSC1=Nc1ccccc1 | -10 | 23* | 3 | -5 | 4 | -3 | 69*
Cc1ccc2cccc(N)c2n1 | 6 | 32* | 12 | 10 | 5 | 0 | 5
CN(C)c1ccc(NC(=O)Nc2csc3ccccc23)cc1 | -15 | 18* | . | 8 | 16 | 0 | 9
O=C1CC(Nc2ccccc2)C(=O)N1c1ccc(N2CCOCC2)cc1 (configuration not stated) | -1 | 4 | 4 | -2 | 0 | 2 | .
O=C(CSc1nnc(-c2cccnc2)n1-c1ccccc1)c1ccccc1Cl | . | 6 | . | . | 1 | 5 | .
O=C1c2ccccc2C(c2nnnn2-c2ccc3c(c2)OCCO3)N1Cc1cccnc1 (configuration not stated) | . | 25* | . | 2 | 3 | -2 | 0
COc1ccc(-n2c(SCC(=O)Nc3ccc(S(=O)(=O)Nc4cc(C)nc(C)n4)cc3)nnc2-c2ccco2)cc1 | . | -1 | . | . | -9 | 1 | .
O=C(O)CCc1n[nH]c(=S)[nH]c1=O | -4 | 17* | 7 | -3 | 1 | 8 | 2
Cc1ccc(C(=O)Nc2ccccc2N2CCCCC2)cc1[N+](=O)[O-] | 37 | 3 | -9 | 4 | 9 | -2 | .
COC(=O)CCCc1nc2ccccc2s1 | -2 | 63* | -5 | 7 | 5 | -1 | 0
O=[N+]([O-])c1ccc(N/N=C/c2cccc(O)c2)cc1 | -7 | 20* | -2 | -3 | 15 | 3 | -2
Cc1cc(C)nc(SCC(=O)Nc2ncc3c(n2)CCCC3=O)n1 | -10 | 47* | 10 | 2 | 5 | -1 | -5
Cn1c(=O)cc(OCC(=O)N2CCN(c3ccccc3Cl)CC2)c2ccccc21 | . | 8 | . | . | 6 | -1 | .
NNc1nc2c(-c3cccc(C(F)(F)F)c3)nnn2c2ccccc12 | 9 | 22* | -22 | 2 | 15 | -3 | -10
COc1ccc(N2C(=O)C(=O)/C(=C(/O)c3ccc(C)cc3)C2c2cccnc2)cc1 (configuration not stated) | -1 | 21* | 2 | 1 | 7 | -3 | 3
